Assay results published in ChEMBL document CHEMBL4765233, “From Lead to Drug Candidate: Optimization of 3-(Phenylethynyl)-1H-pyrazolo[3,4-d]pyrimidin-4-amine Derivatives as Agents for the Treatment of Triple Negative Breast Cancer” (J Med Chem, 2016).
Activity calls are given as the source filed them. The rule behind the calls is not given here.

Key:
[1] = Metabolic stability in human liver microsomes assessed as parent compound remaining at 1 uM measured after 60 mins in presence of NADPH by HPLC-MS/MS analysis; assay type: ADME, Microsome; conditions: read-out: Stabilty
In short: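 Compound at 1 μM incubated with 0.5 mg/mL liver microsomes and 1 mM NADPH. Samples taken at 0, 10, 15, 30, 45 and 60 min and quenched with acetonitrile. After centrifugation, supernatant analysed by HPLC-MS/MS, with percent parent remaining relative to the 0 min area.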

[2] = target: Proto-oncogene tyrosine-protein kinase Src (Homo sapiens) (UniProt P12931); assay: Inhibition of Src in human MDA-MB-231 cells assessed as inhibition of STAT3 phosphorylation at 0.1 to 0.3 uM incubated for 20 hrs by Western blot analysis; assay type: cell-based; conditions: dose 0.1-0.3 µM
Proto-oncogene tyrosine-protein kinase Src (Homo sapiens), sequence (P12931 2-536 limits assumed): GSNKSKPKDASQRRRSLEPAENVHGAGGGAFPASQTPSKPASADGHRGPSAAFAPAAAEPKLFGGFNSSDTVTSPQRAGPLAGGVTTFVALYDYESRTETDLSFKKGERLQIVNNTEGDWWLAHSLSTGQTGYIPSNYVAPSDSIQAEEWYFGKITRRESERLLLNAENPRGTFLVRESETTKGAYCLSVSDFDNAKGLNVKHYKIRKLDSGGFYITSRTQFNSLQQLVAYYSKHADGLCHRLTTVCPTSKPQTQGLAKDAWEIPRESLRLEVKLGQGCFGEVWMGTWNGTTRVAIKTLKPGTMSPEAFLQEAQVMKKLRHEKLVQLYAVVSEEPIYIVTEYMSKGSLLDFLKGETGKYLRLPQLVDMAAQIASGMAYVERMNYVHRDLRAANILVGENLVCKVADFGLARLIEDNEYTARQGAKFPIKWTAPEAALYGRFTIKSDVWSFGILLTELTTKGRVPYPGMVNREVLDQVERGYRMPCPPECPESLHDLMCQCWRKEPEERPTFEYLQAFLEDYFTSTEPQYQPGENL
In short: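 MDA-MB-231 cells treated with a series of concentrations for 20 h at 37 °C. Cells washed with ice-cold saline and lysed in RIPA buffer with protease cocktail. Lysates cleared at 12000 rpm for 10 min at 4 °C and protein quantified by Bradford. Equal protein separated by SDS-PAGE, transferred to PVDF and probed with antibodies.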

[3] = target: High affinity nerve growth factor receptor (Homo sapiens, UniProt P04629); assay: Inhibition of human recombinant TRKA (440 to end residues) using KKKSPGEYVNIEFG as substrate incubated for 40 mins in presence of [gamma33P-ATP] by radiometric scintillation counting analysis
High affinity nerve growth factor receptor, sequence (P04629 whole entry): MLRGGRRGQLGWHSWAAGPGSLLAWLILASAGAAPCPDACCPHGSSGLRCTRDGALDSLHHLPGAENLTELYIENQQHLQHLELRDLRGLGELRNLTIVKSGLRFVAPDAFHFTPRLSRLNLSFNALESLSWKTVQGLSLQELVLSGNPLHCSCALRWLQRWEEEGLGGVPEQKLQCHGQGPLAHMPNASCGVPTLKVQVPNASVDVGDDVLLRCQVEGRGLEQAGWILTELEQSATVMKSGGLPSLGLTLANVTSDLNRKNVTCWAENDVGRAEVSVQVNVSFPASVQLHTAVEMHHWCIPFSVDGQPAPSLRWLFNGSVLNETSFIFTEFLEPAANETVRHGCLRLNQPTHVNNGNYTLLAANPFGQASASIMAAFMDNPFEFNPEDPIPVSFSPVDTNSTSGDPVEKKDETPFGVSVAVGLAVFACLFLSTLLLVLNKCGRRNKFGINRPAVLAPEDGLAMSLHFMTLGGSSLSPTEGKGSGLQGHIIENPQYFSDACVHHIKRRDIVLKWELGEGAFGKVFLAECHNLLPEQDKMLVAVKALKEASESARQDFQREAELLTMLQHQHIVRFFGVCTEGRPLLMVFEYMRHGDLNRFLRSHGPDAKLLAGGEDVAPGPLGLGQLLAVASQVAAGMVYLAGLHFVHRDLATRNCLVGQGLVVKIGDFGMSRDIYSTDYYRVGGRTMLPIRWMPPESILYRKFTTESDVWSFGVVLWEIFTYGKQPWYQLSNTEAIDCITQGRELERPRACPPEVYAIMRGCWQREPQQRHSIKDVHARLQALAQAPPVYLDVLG
In short: (§1)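 Radiometric kinase assay run as an external profiling service, with ATP at the Km of each kinase. IC50 values are means of two independent experiments.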

[4] = species on record: Danio rerio; assay: Antiangiogenesis activity in EGFP-labelled zebrafish embryo assessed as reduction in formation of intersegmental vessels at 1.25 to 5 uM incubated for overnight by fluorescence microscopic analysis; assay type: functional, organism-based; conditions: dose 1.25-5 µM
In short: (§2)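 Transgenic FLK:EGFP zebrafish kept at 28 °C, pH 7.2−7.4, 14 h light/10 h dark. Embryos at 30 hpf incubated overnight with compound at 1.25, 2.5 or 5 μM beside a blank control. Fish anaesthetized, then vessels imaged by fluorescence microscopy.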

[5] = tested on: MDA-MB-231; assay: Antimigratory activity against human MDA-MB-231 cells assessed as inhibition of cell migration at 0.3 uM incubated for 20 hrs by wound healing assay; assay type: functional, cell-based
In short: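 MDA-MB-231 monolayer grown to confluence, scratched with a sterile pipet tip, rinsed with physiological saline, then given DMEM containing vehicle or compound. Wound imaged after 20 h to assess migration.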

[6] = target: Ephrin type-A receptor 4 (Homo sapiens, UniProt P54764); assay: Inhibition of human recombinant EPHA4 (601 to 892 residues) using poly(Glu,Tyr)4:1 as substrate incubated for 40 mins in presence of [gamma33P-ATP] by radiometric scintillation counting analysis; in short: as §1
Ephrin type-A receptor 4, sequence (P54764 whole entry, the tested form may be a part): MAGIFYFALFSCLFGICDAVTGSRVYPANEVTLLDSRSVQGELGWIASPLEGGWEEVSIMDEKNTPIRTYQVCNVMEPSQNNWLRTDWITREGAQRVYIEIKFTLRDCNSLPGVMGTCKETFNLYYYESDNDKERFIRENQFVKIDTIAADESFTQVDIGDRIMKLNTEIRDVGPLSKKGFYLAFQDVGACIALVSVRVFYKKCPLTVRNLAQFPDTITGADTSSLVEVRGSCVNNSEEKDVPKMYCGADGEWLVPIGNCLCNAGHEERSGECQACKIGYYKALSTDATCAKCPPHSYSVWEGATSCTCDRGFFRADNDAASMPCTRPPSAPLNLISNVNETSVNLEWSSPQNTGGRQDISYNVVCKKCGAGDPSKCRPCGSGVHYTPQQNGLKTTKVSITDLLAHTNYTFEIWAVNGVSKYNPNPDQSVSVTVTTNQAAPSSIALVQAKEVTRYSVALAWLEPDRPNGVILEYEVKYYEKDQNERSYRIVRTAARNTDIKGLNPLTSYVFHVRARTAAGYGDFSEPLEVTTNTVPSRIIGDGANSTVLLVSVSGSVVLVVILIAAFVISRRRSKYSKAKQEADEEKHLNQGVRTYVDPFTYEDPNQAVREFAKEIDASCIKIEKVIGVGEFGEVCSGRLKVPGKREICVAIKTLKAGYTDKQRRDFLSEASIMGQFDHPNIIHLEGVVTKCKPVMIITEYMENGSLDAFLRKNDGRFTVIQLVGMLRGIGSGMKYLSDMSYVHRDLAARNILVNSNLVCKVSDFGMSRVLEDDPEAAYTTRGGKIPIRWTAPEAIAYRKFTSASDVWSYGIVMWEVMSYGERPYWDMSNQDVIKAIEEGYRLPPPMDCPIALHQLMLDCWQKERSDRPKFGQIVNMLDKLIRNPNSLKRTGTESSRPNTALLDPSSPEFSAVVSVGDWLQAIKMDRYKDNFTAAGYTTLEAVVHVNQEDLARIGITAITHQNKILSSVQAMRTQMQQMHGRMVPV

[7] = tested on: MDA-MB-435; assay: Antitumor activity against human MDA-MB-435 cells xenografted in SCID mouse assessed as tumor growth inhibition at 40 mg/kg, po QD for 21 days and measured every 3 days; assay type: functional; conditions: MDA-MB-435, po, 504 h, time 21 day
In short: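 SCID mice (5−6 weeks) injected subcutaneously with 100 μL of cells at 5 × 10^7/mL. At 150−200 mm3 mice randomized, 6 per group. Oral compounds given in water with 25% PEG400 plus 5% DMSO; paclitaxel given 10 mg/kg/week iv. Tumor volume a×b²/2 and body weight measured every 3 days. Inhibition rate (c−d)/c×100% against vehicle control.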

[8] = tested on: MDA-MB-231; assay: Induction of apoptosis in human MDA-MB-231 cells assessed as early apoptotic cells at 0.1 uM incubated for 24 hrs by annexin V-FITC and propidium iodide staining based flow cytometry analysis (reference value: 2 %); assay type: functional
[9] = target: Mitogen-activated protein kinase 14 (Homo sapiens, UniProt Q16539); assay: Inhibition of human full length recombinant p38alpha using myelin basic protein as substrate incubated for 40 mins in presence of [gamma33P-ATP] by radiometric scintillation counting analysis; in short: as §1
Mitogen-activated protein kinase 14, sequence (Q16539 whole entry): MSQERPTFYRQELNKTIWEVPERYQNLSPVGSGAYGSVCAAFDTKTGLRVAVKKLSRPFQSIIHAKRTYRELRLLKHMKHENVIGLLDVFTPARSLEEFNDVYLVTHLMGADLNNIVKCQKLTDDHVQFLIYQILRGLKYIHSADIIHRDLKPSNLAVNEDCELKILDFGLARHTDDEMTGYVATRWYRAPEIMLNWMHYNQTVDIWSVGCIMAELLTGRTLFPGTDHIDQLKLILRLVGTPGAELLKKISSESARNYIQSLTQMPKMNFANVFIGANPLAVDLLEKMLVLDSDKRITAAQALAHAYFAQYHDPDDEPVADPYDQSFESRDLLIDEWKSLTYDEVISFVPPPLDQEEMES

[10] = tested on: MDA-MB-231; assay: Inhibition of colony formation in human MDA-MB-231 cells at >0.1 uM treated for 12 days by crystal violet staining based visual analysis; assay type: functional; conditions: dose microM >0.1; time 12 day
In short: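 MDA-MB-231 cells seeded at 5000 per well in six-well plates and treated the next day, with drug-containing medium replaced every 4 days. After 12 days, colonies fixed with methanol and stained with crystal violet, then photographed.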

[11] = tested on: MDA-MB-231; assay: Induction of apoptosis in human MDA-MB-231 cells assessed as necrotic cells at 0.03 uM incubated for 24 hrs by annexin V-FITC and propidium iodide staining based flow cytometry analysis (reference value: 0.2 %); assay type: functional
[12] = tested on: A-375; assay: Antiproliferative activity against human A-375 cells assessed as reduction in cell viability incubated for 72 hrs by MTT assay; assay type: functional, cell-based; conditions: A-375, 72 h
In short: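 MTT viability assay. ATCC cell lines were grown in designated medium with 10% FBS at 37 °C, 5% CO2. Cells seeded at 1500−30000 per well and incubated 24 h, then exposed to compound (0−10 μg/mL) for 72 h. MTT added for 2−4 h. Formazan dissolved in DMSO (adherent) or acidified SDS overnight (suspension), absorbance read at 570 nm. Triplicates; IC50 calculated.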

[13] = target: Platelet-derived growth factor receptor alpha (Homo sapiens, UniProt P16234); assay: Inhibition of human recombinant PDGFRalpha (550 to end residues) using poly(Glu, Tyr)4:1 as substrate incubated for 40 mins in presence of [gamma33P-ATP] by radiometric scintillation counting analysis; in short: as §1
Platelet-derived growth factor receptor alpha, sequence (P16234 whole entry): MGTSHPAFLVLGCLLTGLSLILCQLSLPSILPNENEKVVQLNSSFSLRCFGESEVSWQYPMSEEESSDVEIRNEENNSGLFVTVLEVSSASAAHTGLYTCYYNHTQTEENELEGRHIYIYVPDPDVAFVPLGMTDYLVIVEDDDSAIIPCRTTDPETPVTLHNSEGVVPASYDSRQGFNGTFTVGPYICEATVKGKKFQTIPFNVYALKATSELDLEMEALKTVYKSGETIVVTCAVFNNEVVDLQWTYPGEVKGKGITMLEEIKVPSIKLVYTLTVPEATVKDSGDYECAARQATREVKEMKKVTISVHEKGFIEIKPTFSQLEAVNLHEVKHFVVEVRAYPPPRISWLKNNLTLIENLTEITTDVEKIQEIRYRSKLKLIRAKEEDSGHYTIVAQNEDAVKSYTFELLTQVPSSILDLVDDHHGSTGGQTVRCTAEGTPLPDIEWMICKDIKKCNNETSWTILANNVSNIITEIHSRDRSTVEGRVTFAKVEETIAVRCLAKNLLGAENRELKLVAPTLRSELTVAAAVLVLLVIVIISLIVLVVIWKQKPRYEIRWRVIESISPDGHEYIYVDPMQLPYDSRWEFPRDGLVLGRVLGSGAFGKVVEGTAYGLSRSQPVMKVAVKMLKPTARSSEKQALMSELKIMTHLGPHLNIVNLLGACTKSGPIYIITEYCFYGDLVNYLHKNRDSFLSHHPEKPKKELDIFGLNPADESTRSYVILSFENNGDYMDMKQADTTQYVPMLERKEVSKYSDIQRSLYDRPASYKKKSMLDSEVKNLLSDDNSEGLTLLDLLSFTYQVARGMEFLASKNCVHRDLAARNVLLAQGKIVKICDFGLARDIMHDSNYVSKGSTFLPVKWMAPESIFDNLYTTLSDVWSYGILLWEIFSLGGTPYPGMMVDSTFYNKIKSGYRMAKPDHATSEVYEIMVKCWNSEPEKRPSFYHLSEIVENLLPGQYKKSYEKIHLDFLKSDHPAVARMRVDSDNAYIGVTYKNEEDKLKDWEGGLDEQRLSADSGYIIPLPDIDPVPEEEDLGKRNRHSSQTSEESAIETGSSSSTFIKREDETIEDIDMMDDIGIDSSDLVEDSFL

[14] = Acute toxicity in Sprague-Dawley rat assessed as histopathological changes in lungs at 100 mg/kg, po administered as single dose measured after 24 hrs by H and E staining based light microscope analysis; assay type: organism-based; conditions: in vivo
In short: (§3)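 Sprague-Dawley rats received a single oral dose of 100 mg/kg in sterile water with 25% (v/v) PEG400 plus 5% DMSO. Organs were examined by histology and immunohistochemistry for pathological changes. Behaviour and side effects were checked daily.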

[15] = species on record: Danio rerio; assay: Antiangiogenesis activity in EGFP-labelled zebrafish embryo assessed as reduction in formation of major cranial vessel at 1.25 to 5 uM incubated for overnight by fluorescence microscopic analysis; assay type: functional, organism-based; conditions: dose 1.25-5 µM; in short: as §2
[16] = tested on: MDA-MB-231; assay: Induction of apoptosis in human MDA-MB-231 cells assessed as late apoptotic cells at 0.03 uM incubated for 24 hrs by annexin V-FITC and propidium iodide staining based flow cytometry analysis (reference value: 0.85 %); assay type: functional
[17] = Acute toxicity in Sprague-Dawley rat assessed as histopathological changes in kidney at 100 mg/kg, po administered as single dose measured after 24 hrs by H and E staining based light microscope analysis; assay type: organism-based; conditions: in vivo; in short: as §3
[18] = Cmax in Sprague-Dawley rat at 10 mg/kg, po administered via gavage by LC-MS analysis; assay type: ADME, organism-based; parameters: route oral, dose 10 mg/kg; conditions: in vivo
[19] = target: Ephrin type-A receptor 7 (Homo sapiens, UniProt Q15375); assay: Inhibition of human recombinant EPHA7 (613 to 909 residues) using KTFCGTPEYLAPEVRREPRILSEEEQEMFRDFDYIADWC incubated for 40 mins in presence of [gamma33P-ATP] by radiometric scintillation counting analysis; in short: as §1
Ephrin type-A receptor 7, sequence (Q15375 whole entry, the tested form may be a part): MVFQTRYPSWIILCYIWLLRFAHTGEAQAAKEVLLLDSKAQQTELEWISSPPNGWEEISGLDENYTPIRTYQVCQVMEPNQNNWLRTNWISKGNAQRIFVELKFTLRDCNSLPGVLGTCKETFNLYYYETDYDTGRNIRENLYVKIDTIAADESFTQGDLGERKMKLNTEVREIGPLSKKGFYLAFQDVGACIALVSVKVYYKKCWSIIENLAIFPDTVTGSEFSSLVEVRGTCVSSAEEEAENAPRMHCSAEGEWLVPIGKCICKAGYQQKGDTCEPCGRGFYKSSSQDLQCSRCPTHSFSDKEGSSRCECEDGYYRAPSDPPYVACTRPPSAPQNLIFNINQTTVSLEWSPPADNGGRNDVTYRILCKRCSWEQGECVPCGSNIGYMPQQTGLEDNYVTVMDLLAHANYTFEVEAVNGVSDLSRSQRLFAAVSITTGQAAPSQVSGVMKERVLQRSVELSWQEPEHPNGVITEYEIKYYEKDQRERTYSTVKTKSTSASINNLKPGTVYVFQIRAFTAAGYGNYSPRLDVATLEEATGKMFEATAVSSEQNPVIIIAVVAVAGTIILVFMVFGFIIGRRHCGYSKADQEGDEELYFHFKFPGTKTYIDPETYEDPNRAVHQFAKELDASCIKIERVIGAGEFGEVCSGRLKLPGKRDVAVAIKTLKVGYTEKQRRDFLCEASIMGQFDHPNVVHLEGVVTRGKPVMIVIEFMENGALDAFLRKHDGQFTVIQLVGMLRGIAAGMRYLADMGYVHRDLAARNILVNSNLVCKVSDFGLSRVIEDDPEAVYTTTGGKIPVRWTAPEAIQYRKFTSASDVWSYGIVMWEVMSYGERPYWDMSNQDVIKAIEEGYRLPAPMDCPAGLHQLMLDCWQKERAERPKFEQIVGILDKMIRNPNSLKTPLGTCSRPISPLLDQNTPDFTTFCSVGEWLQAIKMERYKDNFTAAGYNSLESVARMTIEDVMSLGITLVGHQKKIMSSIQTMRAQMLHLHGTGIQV

[20] = AUC (0 to infinity) in Sprague-Dawley rat at 10 mg/kg, po administered via gavage by LC-MS analysis; assay type: ADME, organism-based; parameters: time infinity, route oral, dose 10 mg/kg; conditions: in vivo

## Cc1ccc(NC(=O)c2ccc(C)c(C(F)(F)F)c2)cc1C#Cc1nn([C@H]2CC[C@H](O)CC2)c2ncnc(N)c12
[1]
  remaining at 1 h, 1 µM: > 90%
[2]
  inhibition: Active
[3]
  IC50: > 10000 nM
[4]
  Activity: Active
[5]
  Activity: Active
[6]
  IC50: 227 nM
[7]
  inhibition in vivo at 40 mg/kg/day: 100%
[8]
  Activity: 13.48%
[9]
  IC50: 342 nM
[10]
  inhibition (INH): 100%
[11]
  Activity: 2.42%
[12]
  IC50: 31 nM
[13]
  IC50: 1290 nM
[14]
  Activity: Non-Toxic
[15]
  Activity: inactive
[16]
  Activity: 11.2%
[17]
  Activity: Non-Toxic
[18]
  Cmax: 143 ng/mL
[19]
  IC50: 143 nM
[20]
  AUC(0-inf): 2950 ng·h/mL
